Assay [1] addresses T1, Tyrosine-protein phosphatase non-receptor type 1 (Homo sapiens, UniProt P18031).
T1 sequence (P18031 whole entry): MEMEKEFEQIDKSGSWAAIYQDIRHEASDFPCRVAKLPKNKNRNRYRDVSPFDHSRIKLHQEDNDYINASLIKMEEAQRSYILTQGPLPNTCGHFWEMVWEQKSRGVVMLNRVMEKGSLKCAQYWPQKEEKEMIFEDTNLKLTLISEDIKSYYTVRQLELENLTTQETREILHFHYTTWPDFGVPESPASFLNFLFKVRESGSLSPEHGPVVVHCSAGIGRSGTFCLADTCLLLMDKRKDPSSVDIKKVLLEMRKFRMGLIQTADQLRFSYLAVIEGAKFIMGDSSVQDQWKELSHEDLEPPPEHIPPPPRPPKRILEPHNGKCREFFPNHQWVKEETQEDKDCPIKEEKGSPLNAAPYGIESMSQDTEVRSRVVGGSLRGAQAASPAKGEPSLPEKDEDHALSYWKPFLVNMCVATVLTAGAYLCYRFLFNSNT
Kind of assay: Inhibition of recombinant PTP1B (unknown origin) using pNPP as substrate by spectrophotometric method. The method, boiled down: (§1)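 Recombinant PTP prepared in-house, assayed with pNPP substrate in 50 mM 3,3-dimethylglutarate buffer pH 7.0 containing 1 mM EDTA and 150 mM NaCl at 25 °C, in 96-well format. p-Nitrophenol product was quantified by absorbance at 405 nm. Non-enzymatic pNPP hydrolysis was corrected using a no-enzyme control.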

In assay [2] the target is T2, Tyrosine-protein phosphatase non-receptor type 22 (Homo sapiens, UniProt Q9Y2R2).
T2 sequence (Q9Y2R2 whole entry): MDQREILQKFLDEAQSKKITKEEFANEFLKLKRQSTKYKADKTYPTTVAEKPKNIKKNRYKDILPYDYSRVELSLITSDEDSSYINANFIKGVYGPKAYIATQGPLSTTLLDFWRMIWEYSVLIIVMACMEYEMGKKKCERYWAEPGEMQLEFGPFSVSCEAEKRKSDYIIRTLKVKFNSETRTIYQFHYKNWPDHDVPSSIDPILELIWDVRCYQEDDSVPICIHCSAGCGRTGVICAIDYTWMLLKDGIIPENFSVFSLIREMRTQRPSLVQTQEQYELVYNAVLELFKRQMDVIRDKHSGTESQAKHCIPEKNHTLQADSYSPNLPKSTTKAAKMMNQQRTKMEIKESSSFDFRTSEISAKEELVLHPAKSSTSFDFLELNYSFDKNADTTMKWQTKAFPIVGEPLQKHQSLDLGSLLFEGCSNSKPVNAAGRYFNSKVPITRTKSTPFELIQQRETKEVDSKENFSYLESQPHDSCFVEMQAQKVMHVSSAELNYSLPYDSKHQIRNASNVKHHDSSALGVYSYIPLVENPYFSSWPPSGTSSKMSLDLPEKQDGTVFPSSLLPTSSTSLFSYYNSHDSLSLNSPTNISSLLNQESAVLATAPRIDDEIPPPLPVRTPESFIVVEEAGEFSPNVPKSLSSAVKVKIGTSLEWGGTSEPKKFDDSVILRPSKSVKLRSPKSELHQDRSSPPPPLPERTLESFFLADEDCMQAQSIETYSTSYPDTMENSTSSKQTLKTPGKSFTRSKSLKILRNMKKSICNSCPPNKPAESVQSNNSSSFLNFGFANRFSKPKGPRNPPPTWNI
Kind of assay: Inhibition of recombinant LYP (unknown origin) using pNPP as substrate by spectrophotometric method. The method, boiled down:
as §1

A short description of assay [3]: Inhibition of recombinant Mycobacterium tuberculosis PTPB using pNPP as substrate by spectrophotometric method. The method, boiled down: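 Recombinant enzyme made in-house. Substrate pNPP in 50 mM 3,3-dimethylglutarate buffer, pH 7.0, with 1 mM EDTA and 150 mM NaCl, at 25 °C, screened in 96-well format. p-Nitrophenol product read at 405 nm. Non-enzymatic pNPP hydrolysis was corrected using a control without enzyme.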

Assay [4] addresses T3, Receptor-type tyrosine-protein phosphatase C (Homo sapiens, UniProt P08575).
T3 sequence (P08575 whole entry): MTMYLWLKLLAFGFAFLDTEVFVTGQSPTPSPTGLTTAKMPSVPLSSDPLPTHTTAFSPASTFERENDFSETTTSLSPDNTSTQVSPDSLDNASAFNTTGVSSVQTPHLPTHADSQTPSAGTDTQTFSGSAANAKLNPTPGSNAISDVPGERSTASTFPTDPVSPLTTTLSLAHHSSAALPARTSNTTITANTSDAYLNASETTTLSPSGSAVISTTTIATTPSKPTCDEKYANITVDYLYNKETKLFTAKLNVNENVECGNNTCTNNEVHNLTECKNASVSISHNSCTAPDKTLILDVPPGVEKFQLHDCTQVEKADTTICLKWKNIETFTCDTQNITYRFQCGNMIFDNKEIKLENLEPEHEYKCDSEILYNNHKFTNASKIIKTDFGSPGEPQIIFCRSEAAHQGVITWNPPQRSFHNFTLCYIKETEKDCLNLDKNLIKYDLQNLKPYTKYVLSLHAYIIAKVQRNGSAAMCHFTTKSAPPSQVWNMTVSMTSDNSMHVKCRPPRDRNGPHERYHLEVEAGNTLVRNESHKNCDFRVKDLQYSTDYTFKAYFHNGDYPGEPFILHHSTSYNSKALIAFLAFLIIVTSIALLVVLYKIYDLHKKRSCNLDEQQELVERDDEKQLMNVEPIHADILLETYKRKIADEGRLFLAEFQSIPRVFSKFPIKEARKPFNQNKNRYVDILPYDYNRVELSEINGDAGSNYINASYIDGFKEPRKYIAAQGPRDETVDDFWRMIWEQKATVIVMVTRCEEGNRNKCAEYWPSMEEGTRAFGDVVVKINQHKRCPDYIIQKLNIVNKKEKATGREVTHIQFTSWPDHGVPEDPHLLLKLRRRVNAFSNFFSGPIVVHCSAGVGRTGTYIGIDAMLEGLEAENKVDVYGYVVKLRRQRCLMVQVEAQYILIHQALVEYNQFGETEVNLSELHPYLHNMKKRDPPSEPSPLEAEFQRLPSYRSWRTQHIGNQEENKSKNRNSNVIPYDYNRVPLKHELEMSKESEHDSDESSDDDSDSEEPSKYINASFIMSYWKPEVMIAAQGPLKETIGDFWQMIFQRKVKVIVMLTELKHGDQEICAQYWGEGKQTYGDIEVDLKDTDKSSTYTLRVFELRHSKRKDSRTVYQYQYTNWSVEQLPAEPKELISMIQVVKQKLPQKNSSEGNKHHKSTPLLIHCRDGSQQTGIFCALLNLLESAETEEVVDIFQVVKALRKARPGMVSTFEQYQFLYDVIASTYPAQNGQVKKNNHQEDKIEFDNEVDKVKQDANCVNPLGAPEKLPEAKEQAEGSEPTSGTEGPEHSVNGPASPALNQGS
As to the kind of experiment: Inhibition of recombinant CD45 (unknown origin) using pNPP as substrate by spectrophotometric method. Summed up: as §1

Assay [5] has as its target Tyrosine-protein phosphatase non-receptor type 13 (Homo sapiens, UniProt Q12923). As to the kind of experiment: Inhibition of recombinant FAP1 (unknown origin) using pNPP as substrate by spectrophotometric method. The method, boiled down:
as §1

Assay [6] deals with T4, Tyrosine-protein phosphatase non-receptor type 11 (Homo sapiens, UniProt Q06124).
T4 sequence (Q06124 whole entry): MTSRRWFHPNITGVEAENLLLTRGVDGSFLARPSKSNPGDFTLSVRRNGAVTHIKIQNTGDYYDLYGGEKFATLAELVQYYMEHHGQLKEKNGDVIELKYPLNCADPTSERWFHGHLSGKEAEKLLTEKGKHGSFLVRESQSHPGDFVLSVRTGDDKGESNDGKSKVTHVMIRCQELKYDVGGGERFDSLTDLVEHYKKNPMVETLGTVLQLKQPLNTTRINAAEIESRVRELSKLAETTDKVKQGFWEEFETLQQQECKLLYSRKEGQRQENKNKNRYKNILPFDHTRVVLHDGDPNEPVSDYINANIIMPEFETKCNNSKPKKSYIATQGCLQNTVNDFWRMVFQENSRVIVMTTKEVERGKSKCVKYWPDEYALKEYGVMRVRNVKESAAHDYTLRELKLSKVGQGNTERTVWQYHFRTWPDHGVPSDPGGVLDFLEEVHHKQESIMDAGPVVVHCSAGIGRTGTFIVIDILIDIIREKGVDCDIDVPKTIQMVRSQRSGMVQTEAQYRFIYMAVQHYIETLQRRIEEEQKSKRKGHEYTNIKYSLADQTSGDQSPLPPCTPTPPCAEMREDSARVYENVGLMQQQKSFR
As to the kind of experiment: Inhibition of recombinant SHP2 (unknown origin) using pNPP as substrate by spectrophotometric method. The method, boiled down: as §1

Tyrosine-protein phosphatase non-receptor type 13, sequence (Q12923 whole entry): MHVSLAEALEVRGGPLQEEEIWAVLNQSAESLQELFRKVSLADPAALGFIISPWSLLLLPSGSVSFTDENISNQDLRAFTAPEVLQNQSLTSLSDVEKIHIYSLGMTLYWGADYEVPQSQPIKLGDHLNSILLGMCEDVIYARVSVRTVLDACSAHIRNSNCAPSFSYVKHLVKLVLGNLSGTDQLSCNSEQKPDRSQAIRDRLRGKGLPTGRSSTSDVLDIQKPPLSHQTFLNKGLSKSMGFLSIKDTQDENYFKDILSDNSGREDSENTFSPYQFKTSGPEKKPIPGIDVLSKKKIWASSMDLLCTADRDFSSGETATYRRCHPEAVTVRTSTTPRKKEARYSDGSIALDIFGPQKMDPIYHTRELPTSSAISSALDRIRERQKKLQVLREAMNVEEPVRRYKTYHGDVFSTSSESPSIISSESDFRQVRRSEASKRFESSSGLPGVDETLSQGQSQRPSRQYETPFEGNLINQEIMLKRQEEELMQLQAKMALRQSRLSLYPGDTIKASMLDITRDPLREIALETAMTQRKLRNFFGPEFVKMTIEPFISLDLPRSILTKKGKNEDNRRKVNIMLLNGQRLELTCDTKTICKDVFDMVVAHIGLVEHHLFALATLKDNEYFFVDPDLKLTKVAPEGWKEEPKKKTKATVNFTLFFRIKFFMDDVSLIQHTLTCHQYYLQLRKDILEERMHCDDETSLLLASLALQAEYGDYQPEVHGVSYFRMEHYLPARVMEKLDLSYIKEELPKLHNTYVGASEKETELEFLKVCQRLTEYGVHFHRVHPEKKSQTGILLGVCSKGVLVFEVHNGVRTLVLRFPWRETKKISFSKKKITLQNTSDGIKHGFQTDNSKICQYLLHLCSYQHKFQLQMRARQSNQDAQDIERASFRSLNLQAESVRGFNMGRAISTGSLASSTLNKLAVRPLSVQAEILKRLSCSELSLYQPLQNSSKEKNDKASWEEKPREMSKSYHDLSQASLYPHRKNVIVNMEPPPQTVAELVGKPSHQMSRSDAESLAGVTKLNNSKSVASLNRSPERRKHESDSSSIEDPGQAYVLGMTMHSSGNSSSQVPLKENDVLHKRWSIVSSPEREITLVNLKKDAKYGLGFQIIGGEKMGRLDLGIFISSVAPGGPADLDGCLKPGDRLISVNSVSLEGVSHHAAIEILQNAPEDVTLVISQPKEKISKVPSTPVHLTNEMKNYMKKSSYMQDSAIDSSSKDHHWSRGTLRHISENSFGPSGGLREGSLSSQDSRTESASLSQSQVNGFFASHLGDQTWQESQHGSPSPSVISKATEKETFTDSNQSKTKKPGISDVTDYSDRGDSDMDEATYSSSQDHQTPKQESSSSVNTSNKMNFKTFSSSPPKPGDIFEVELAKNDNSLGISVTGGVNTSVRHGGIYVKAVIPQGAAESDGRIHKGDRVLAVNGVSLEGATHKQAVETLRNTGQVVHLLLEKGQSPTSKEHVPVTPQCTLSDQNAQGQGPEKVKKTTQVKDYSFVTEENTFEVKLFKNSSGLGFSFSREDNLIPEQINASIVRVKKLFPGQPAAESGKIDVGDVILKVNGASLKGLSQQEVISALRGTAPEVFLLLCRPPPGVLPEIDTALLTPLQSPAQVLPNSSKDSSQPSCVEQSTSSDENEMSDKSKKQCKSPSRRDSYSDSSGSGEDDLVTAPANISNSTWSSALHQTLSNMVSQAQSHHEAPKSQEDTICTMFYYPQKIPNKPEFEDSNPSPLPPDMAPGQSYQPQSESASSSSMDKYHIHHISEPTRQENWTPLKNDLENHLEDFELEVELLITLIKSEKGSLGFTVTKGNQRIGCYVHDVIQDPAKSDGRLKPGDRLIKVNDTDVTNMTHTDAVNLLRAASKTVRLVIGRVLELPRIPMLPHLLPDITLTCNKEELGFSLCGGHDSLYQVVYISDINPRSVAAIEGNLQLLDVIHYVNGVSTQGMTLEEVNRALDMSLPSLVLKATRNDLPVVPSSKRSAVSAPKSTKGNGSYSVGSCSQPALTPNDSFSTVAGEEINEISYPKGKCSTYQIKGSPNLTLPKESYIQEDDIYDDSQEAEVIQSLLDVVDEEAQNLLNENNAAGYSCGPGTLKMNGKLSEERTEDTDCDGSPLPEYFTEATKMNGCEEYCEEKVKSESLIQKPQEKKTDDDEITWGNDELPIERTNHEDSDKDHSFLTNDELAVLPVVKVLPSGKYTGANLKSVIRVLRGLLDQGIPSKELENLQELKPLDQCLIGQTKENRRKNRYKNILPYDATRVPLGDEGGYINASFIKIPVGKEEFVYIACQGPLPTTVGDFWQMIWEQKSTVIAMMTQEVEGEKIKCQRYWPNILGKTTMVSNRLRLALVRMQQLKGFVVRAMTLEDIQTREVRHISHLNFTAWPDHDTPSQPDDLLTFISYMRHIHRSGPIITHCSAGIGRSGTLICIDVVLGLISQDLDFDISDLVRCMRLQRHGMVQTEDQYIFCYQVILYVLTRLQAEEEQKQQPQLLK

The IC50 is the concentration that gives 50% inhibition. Turning to `O=C(COc1ccc2cc(C(O)(C(F)(F)F)C(F)(F)F)c(O)cc2c1)NC12CC3CC(CC(C3)C1)C2`, the IC50 was 14.7 µM in assay [1]; 10.1 µM in assay [2]; > 20 µM in assay [3]; 7.6 µM in assay [4]; 7.4 µM in assay [5]; 9 µM in assay [6].

As for `CCN(CC)C(=O)COc1ccc2cc(C(O)(C(F)(F)F)C(F)(F)F)c(O)cc2c1`, the IC50 in assay [1], in assay [2], in assay [3], in assay [4], in assay [5] and in assay [6] was > 20 µM each time.

With `O=C(COc1ccc2cc(C(O)(C(F)(F)F)C(F)(F)F)c(O)cc2c1)NCc1ccccc1`, the IC50 in assay [1], in assay [2], in assay [3], in assay [4], in assay [5] and in assay [6] was > 20 µM each time.

Turning to `O=C(COc1ccc2cc(C(O)(C(F)(F)F)C(F)(F)F)c(O)cc2c1)Nc1cccc2ccccc12`, the IC50 was > 20 µM in assay [1]; > 20 µM in assay [2]; 4.7 µM in assay [3]; 29.1 µM in assay [4]; > 20 µM in assay [5]; > 20 µM in assay [6].

For `COc1ccc(CNC(=O)COc2ccc3cc(C(O)(C(F)(F)F)C(F)(F)F)c(O)cc3c2)cc1OC`, the IC50 is > 20 µM in assay [1]; > 20 µM in assay [2]; 18.1 µM in assay [3]; > 20 µM in assay [4]; > 20 µM in assay [5]; > 20 µM in assay [6].

For the molecule `O=C(COc1ccc2cc(C(O)(C(F)(F)F)C(F)(F)F)c(O)cc2c1)N(c1ccccc1)c1ccccc1`, the half-inhibitory concentration (IC50) in assay [1] is > 20 µM; in assay [2] it was 20.6 µM; in assay [3] it was > 20 µM; in assay [4], 14.9 µM; in assay [5] it was 12.4 µM; in assay [6], 19.5 µM.

`O=C(COc1ccc2cc(C(O)(C(F)(F)F)C(F)(F)F)c(O)cc2c1)Nc1ccc(N2CCOCC2)cc1`: the half-maximal inhibitory concentration (IC50) in assay [1], in assay [2], in assay [3], in assay [4], in assay [5] and in assay [6] was > 20 µM throughout.

Regarding `CC(C)c1ccc(NC(=O)COc2ccc3cc(C(O)(C(F)(F)F)C(F)(F)F)c(O)cc3c2)cc1`, the half-inhibitory concentration (IC50) in assay [1] was 17.2 µM; in assay [2] it was 8.8 µM; in assay [3] it was 7.3 µM; in assay [4] it was 7.8 µM; in assay [5], 6.5 µM; in assay [6], 8.5 µM.

In the case of `Oc1c(C(O)(C(F)(F)F)C(F)(F)F)ccc2ccccc12`, the IC50 in assay [1], in assay [2], in assay [3], in assay [4], in assay [5] and in assay [6] was > 500 µM throughout.
